Experimental data: ChEMBL document CHEMBL1129405, “In vitro and in vivo evaluation of 6-azido-2',3'-dideoxy-2'-fluoro-beta-D-arabinofuranosylpurine and N6-methyl-2',3'-dideoxy-2'-fluoro-beta-D-arabinofuranosyladenine as prodrugs of the anti-HIV nucleosides 2'-F-ara-ddA and 2'-F-ara-ddI” (J Med Chem, 1996)
Values belong to the compound of their own block, whether it stands above or below them.

Key:
[1] = test system: Mus musculus; assay: t1/2 was measured at 55 mg/kg dose by oral administration in mice brain; t1/2 (h); not detected; format: ADME, organism-based; parameters: dose 55 mg/kg, route oral; conditions: in vivo
[2] = test system: Mus musculus; assay: t1/2 was measured AT 112 mg/kg dose by intravenous administration in mice brain; not detected; conditions: in vivo
[3] = (§1) The ratio of AUC /dose (uM); format: ADME
[4] = test system: Mus musculus; assay: Pharmacokinetic parameter AUC was measured at 112 mg/kg dose by intravenous administration in mice brain; AUC (mM.h); not detected; format: ADME, organism-based; parameters: dose 112 mg/kg, route intravenous; conditions: in vivo
Method in brief: (§2)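 Female NIH-Swiss mice (24-28 g), tail-vein injection of 112 mg/kg (437 µmol/kg) in saline (15 mg/mL); three mice per time point, ether anesthesia, exsanguination by heart puncture; serum and brain (homogenized 1:1 g:mL in ice-cold isotonic 0.05 M phosphate, pH 7.4) assayed by HPLC, UV 260 nm. Noncompartmental analysis of mean concentrations; AUC by Lagrange interpolation, extrapolated via terminal slope (last 3-5 points); t1/2 = 0.693/λz; AUC normalized to µmol/kg dose.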

[5] = test system: Mus musculus; assay: Pharmacokinetic parameter AUC was measured at 55 mg/kg dose by oral in mice brain; AUC (mM.h); not detected; format: ADME, organism-based; parameters: dose 55 mg/kg, route oral; conditions: in vivo
[6] = (§3) The ratio of AUC /dose(uM); not detected; format: ADME
[7] = test system: Mus musculus; assay: Pharmacokinetic parameter AUC was measured at 112 mg/kg dose by intravenous administration using FMAddA as substrate in mice brain; AUC 0-r (mM.h); not detected; format: ADME, organism-based; parameters: dose 112 mg/kg, route intravenous; conditions: in vivo; method in brief: as §2
[8] = The ratio of AUC /dose(uM); format: ADME
[9] = as §1; format: ADME; remark: listed apart in the source
[10] = as §3; format: ADME; remark: listed apart in the source
[11] = test system: Mus musculus; assay: The ratio of AUC / dose (mM.h/uMol)/kg at 112 mg/kg dose after intravenous administration in mice serum; AUC/Dose (uM); format: ADME, organism-based; parameters: dose 112 mg/kg, route intravenous; conditions: in vivo; method in brief: as §2
[12] = test system: Mus musculus; assay: The ratio of AUC / dose (mM.h/uMol)/kg at 112 mg/kg dose after intravenous administration in mice brain; AUC/Dose (uM); format: ADME, organism-based; parameters: dose 112 mg/kg, route intravenous; conditions: in vivo; method in brief: as §2
[13] = test system: Mus musculus; assay: The ratio of AUC / dose (mM.h/umol)/kg at 112 mg/kg dose after intravenous administration in mice serum; format: ADME, organism-based; parameters: dose 112 mg/kg, route intravenous; conditions: in vivo; method in brief: as §2
[14] = test system: Mus musculus; assay: The ratio of AUC / dose (mM.h/uMol)/kg at 112 mg/kg dose after oral administration in mice serum; AUC/Dose (uM); format: ADME, organism-based; parameters: dose 112 mg/kg, route oral; conditions: in vivo

T1/2 [1]: Not detected
T1/2 [2]: Not detected
Ratio [3]: 0.13
AUC [4]: Not detected
AUC [5]: Not detected
Ratio [6]: Not detected
AUC [7]: Not detected
Ratio [8]: 0.046
Ratio [9]: 0.48
Ratio [10]: Not detected
Structure (SMILES): OCC1CC(F)C(n2cnc3c(O)ncnc32)O1 (stereo not drawn)

Ratio [11]: 0.68
Ratio [12]: 0.09
Structure (SMILES): CNc1ncnc2c1ncn2C1OC(CO)CC1F (stereo not drawn)

Ratio [13]: 1.01
Ratio [12]: 0.06
Ratio [14]: 0.19
Structure (SMILES): [N-]=[N+]=Nc1ncnc2c1ncn2C1OC(CO)CC1F (stereo not drawn)

Ratio [11]: 0.04
Ratio [12]: 0.02
Ratio [14]: 0.005
Structure (SMILES): Nc1ncnc2c1ncn2[C@@H]1O[C@H](CO)C[C@@H]1F [LODENOSINE]
